From PubChem BioAssay
The list is not random: actives were taken first. Their share in the collection is about 3.1%.
PRMT1 FP inh: inhibitors of human PRMT1. recombinant PRMT1, activity-based probe fluorescence polarization. inhibition, % at 2.79 µM. 370,000 tested, 1.3% active. AID 652257;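 active means inhibition above about 21% made by adding two undisclosed values, limit read from the data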
MBD2 DNA inh: MBD2-methylated oligo binding inhibition. Q9UBB5. TR-FRET, MBD2 binding to methylated oligonucleotide. inhibition, % at 4.4 µM. 370,000 tested, 0.31% active; in the data active means inhibition above about 13%
Target sequence (Q9UBB5 whole entry, looked up): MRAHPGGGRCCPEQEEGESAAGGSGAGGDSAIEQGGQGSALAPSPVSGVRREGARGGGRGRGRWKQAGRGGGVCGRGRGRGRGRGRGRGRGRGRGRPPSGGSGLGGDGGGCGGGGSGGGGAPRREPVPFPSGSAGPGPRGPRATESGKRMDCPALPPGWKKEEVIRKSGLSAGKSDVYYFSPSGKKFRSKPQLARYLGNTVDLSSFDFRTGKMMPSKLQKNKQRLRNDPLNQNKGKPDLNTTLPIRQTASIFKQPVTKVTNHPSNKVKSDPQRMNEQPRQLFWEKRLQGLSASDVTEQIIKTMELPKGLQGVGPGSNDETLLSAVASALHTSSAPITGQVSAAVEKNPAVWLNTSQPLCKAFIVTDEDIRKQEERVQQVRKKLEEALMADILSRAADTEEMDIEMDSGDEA
RBBP9 inhibitor: inhibitors of human serine hydrolase RBBP9; recombinant RBBP9, FP-Rh probe fluorescence polarization; O75884; inhibition, % at 7.94 µM; 220,000 tested, 0.2% active;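 active means inhibition above the campaign mean of all tested compounds plus 3 SD, cut at about 14% in these data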;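 further: plate controls were DMSO wells with RBBP9 for no effect and wells lacking RBBP9 protein for full effect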
Target sequence (O75884 whole entry, looked up): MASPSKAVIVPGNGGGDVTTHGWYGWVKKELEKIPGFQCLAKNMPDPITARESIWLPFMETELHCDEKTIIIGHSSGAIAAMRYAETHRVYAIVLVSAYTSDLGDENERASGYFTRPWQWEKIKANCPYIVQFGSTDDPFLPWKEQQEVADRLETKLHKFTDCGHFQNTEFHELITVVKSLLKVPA
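System: RBBP9 protein / Buffer or medium: Tris/NaCl buffer pH 8.0 with 0.1% Pluronic / Probe or stimulus: Serine-hydrolase probe FP-Rh, 375 nM pre-mixing / Dosing: 7.94 µM single dose, 0.794% DMSO / Times: enzyme-compound preincubation 30 min, then probe labeling 45 min, 25 °C / Technique: fluorescence polarization (mP), excitation 525 nm, emission 598 nm / Replication: singlicate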
UHRF1 binding: UHRF1 methyl-DNA binding inhibition. inhibition, % at 4.4 µM. Q96T88. UHRF1 binding to methylated oligo, TR-FRET. AID 687016. 370,000 tested, 0.75% active;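 further: UHRF1 SRA domain binding a hemimethylated CpG hairpin DNA probe; 0% = median of test compound wells and 100% = reference inhibitor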
ABHD5 PLIN5 PPI: inhibitors of human ABHD5-perilipin-5 interaction | Q00G26+Q8WTS1 | Split G. princeps luciferase complementation, luminescence, 4 h | inhibition, % at 4 µM | 360,000 tested, 0.78% active | AID 602281;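 active means inhibition above the mean inhibition across every tested compound plus 3 SD, cut at about 22% in these data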;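 further: 0% = DMSO only wells and the 100% control is not disclosed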
LEDGF integ inh: blocks HIV-1 LEDGF/p75-dependent DNA integration | TR-FRET IN-LEDGF/p75 DNA integration, Eu/Cy5 | AID 743269 | 370,000 tested, 0.64% active | inhibition, % at 3.7 µM;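 active means inhibition above the screen-wide mean plus 3 SD, cut at about 13% in these data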;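 further: signal is the Cy5 over europium emission ratio at 671 and 618 nm; 0% = plate median of compound wells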
UHRF1 ctr MBD2: UHRF1 methyl-oligo binding inhibition as MBD2 counter-screen; inhibition, % at 4.4 µM; AID 720530; UHRF1 binding to methylated oligonucleotide, TR-FRET; 1,000 tested, 25% active; shares compounds with MBD2 DNA inh;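 further: UHRF1 SRA domain binding a labeled hemimethylated CpG hairpin DNA; 0% = vehicle only and 100% = reference inhibitor with vehicle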
MBD2 DBD conf: confirmation of human MBD2-DBD methylated oligonucleotide binding inhibitors; 1,000 tested, 26% active; inhibition, % at 4.4 µM; shares compounds with MBD2 DNA inh; TR-FRET MBD2-DBD binding to methylated oligonucleotide; in the data active means inhibition above about 14%
* hit, by the source's call; . = no result shown; ! = repeats disagree. Unless noted, no stated cut-off is given here; in the data, active means inhibition above about 21%; inactive means the rest.

SMILES	PRMT1 FP inh	MBD2 DNA inh	RBBP9 inhibitor	UHRF1 binding	ABHD5 PLIN5 PPI	LEDGF integ inh	UHRF1 ctr MBD2	MBD2 DBD conf
CN(C)CCNc1ccc(CO)c2sc3ccc(O)cc3c(=O)c12	4	16*	.	-12	-28	-4	12	27*
COc1ccccc1N1CCN(C(=O)c2ccc3c(c2)nc(C)n3-c2cc(OC)c(OC)c(OC)c2)CC1	7	7	.	1	.	1	.	.
O=C(CNC(=O)/C=C/c1ccco1)N=Nc1c(O)[nH]c2ccccc12	19	30*	.	53*	-1	34*	65*	51*
CCCCCCn1c(-c2ccc(Cl)cc2Cl)csc1=Nc1ccccc1	-2	0	.	-1	.	-2	.	.
COc1cc(C=Nn2c(-c3ccccc3F)n[nH]c2=S)ccc1OCc1ccccc1	19	1	.	0	.	1	.	.
NS(=O)(=O)c1ccc(CCNC(=O)CCNC(=O)c2ccco2)cc1	-5	4	.	-1	-3	3	.	.
COC(=O)[C@]12C[C@H](CC(=O)NCCCN3CCCC3=O)C(=O)N(Cc3ccc4c(c3)OCO4)C1=C[C@H](C(C)(C)C)O[C@@H]2C	-2	-3	.	-1	.	-2	.	.
CCOC(=O)c1cnc2c(ccc3ccccc32)c1NCCCN(C)C	4	20*	.	4	4	2	5	26*
CN[C@H]1C[C@H]2c3[nH]c4c(-c5ccc6c(c5)OCO6)cccc4c3CCN2C(=O)[C@H]1[C@H](C)O	0	1	.	0	.	-4	.	.
Cc1ccc(C)c(NC(=O)CN2C(=O)CCSc3ccccc32)c1	6	1	.	0	.	-1	.	.
C[C@@H]1C(=O)N2N=Cc3cc4ccccc4cc3[C@H]2N2N=Cc3cc4ccccc4cc3[C@@H]12	-2	4	.	6	.	0	.	.
CCN1CCN(CC(O)COCC2COc3ccccc3O2)CC1 (stereo not drawn)	7	16*	-10	16	-7	-1	6	0
COC(=O)[C@]12C[C@H](CC(=O)NCc3cccc(C(F)(F)F)c3)C(=O)N(CCc3ccc(OC)c(OC)c3)C1=C[C@H](COCc1ccccc1)O[C@@H]2C	-3	-4	.	-2	.	0	.	.
COc1ccc2ccccc2c1CN1CCN(c2ncc(Cc3ccccc3)cn2)CC1	2	2	.	2	.	-2	.	.
O=C(NCc1ccccc1)[C@H]1CCCN1C(=O)[C@H]1CCCN1C(=O)c1ccccc1C(F)(F)F	-2	-7	.	0	.	0	.	.
COC(=O)C1=C(C)N(Cc2cccc(C(F)(F)F)c2)C(=NCC2CC2)NC1c1cccc(C(F)(F)F)c1 (stereo not drawn)	-5	3	.	0	.	4	.	.
C=CCN1[C@H](C#N)[C@@H](c2ccc(C#Cc3cccc(OC)c3)cc2)[C@H]1CO	1	15*	.	17	.	-2	5	8
CN(CC(=O)Nc1ccccc1C(F)(F)F)Cc1c(O)ccc2ccccc12	17	-6	.	-1	10	2	.	.
O=C(CSCc1ccccc1)Nc1ccc(F)c(F)c1	2	16*	-5	0	0	-1	8	5
O=C(NC1CCC1)c1ccc(C#Cc2cccc(F)c2)nc1	-1	17*	.	17	.	7	14	10
O=C(OCc1cc(=O)n2ccsc2n1)c1ccccc1NCCO	3	31*	.	29*	-10	-1	15	11
O=C(CSc1nc2scc(-c3ccco3)c2c(=O)n1-c1ccccc1)N1CCOCC1	4	3	6	-3	7	2	.	.
CCCCNC(=O)Cn1c(-c2ccc(OC)cc2)noc1=O	1	14*	-14	13	-2	-4	-1	2
Cc1cc2c(=Cc3ccc(N(C)C)cc3)c3ccccc3n2[n+]1C	4	32*	.	47*	13	0	60*	64*
CCOC(=O)C1=CCN(S(=O)(=O)c2ccc(Cl)cc2)C1c1cccc(F)c1 (stereo not drawn)	3	1	.	-1	.	0	.	.
SMILES	PRMT1 FP inh	MBD2 DNA inh	RBBP9 inhibitor	UHRF1 binding	ABHD5 PLIN5 PPI	LEDGF integ inh	UHRF1 ctr MBD2	MBD2 DBD conf
Cc1onc(-c2c(Cl)cccc2Cl)c1C(=O)NCCc1ccc(S(N)(=O)=O)cc1	0	14*	2	32*	-2	3	1	5
O=C(C(=O)N1CCC(CNS(=O)(=O)c2ccccc2OC(F)(F)F)CC1)c1cccs1	4	28*	.	27*	.	3	8	3
CC(=O)Nc1ccc(C=NNc2ccc(S(=O)(=O)Nc3ccccc3C(=O)O)cc2[N+](=O)[O-])cc1	11	-1	.	-2	-2	-6	.	.
CC(C)NS(=O)(=O)c1ccc(OCC(=O)N2CCCC2)c(Cl)c1	-1	24*	-10	-1	7	-4	4	6
CCOc1ccc(/C=C2/SC(=S)N(C(C(=O)O)c3ccccc3)C2=O)cc1OCC (stereo not drawn)	0	-2	-2	-7	-1	5	.	.
C=CCOc1ccc(CNCC2CCCO2)cc1 (stereo not drawn)	-5	22*	.	39*	7	13	7	1
COc1ccc2oc3cc(C)[n+]([O-])c(-c4ccc(Cl)cc4)c3c2c1	2	13*	-7	19	5	1	1	2
CC(C)CN(C(=O)CSc1nc2ccccc2c(=O)[nH]1)c1c(N)n(CC(C)C)c(=O)[nH]c1=O	2	25*	.	-2	-1	-2	4	2
O=C1CC(N2CCN(c3ccc(F)cc3)CC2)C(=O)N1c1ccc(F)cc1 (stereo not drawn)	0	1	.	0	2	0	.	.
O=c1c(-c2cccs2)nc2ccccc2n1C(CCc1ccccc1)c1nc2ccccc2[nH]1 (stereo not drawn)	0	-7	.	-3	4	1	.	.
CC[n+]1c(C=C2C=C(C)OC(C)=C2)sc2ccccc21	-2	-9	-3	-118	0	-5	.	.
COC(=O)C1CCN(C(=O)COC(=O)c2ccc(N3CCCC3=O)cc2)CC1	2	14*	.	16	6	7	2	3
O=C1CC(c2ccc(S(=O)(=O)N3CCN(c4ccccc4)CC3)cc2)CN1 (stereo not drawn)	-1	32*	-2	0	2	2	6	1
